Experimental data published in ChEMBL document CHEMBL2040734, “Benzothiazoles: search for anticancer agents” (2012).

Assays:
Type in all cases: functional
ACHN [1] = test: Cytotoxicity against human ACHN cells assessed as cell growth at 0.01 uM after 48 hrs by sulforhodamine B assay; conditions: read-out: Activity
Procedure, shortened: (§1)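 NCI-60 five-dose screen. Cells were grown in RPMI 1640 with 5% FBS and 2 mM L-glutamine and preincubated 24 h. Compound (DMSO stock) was tested at 0.01, 0.1, 1, 10 and 100 µM for 48 h at 37 °C. Cells were fixed in situ with cold TCA (final 10%) and stained with 0.4% SRB. A515 was read, and percent growth was calculated against time-zero and control plates.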

EKVX = test: Cytotoxicity against human EKVX cells assessed as cell growth at 0.1 uM after 48 hrs by sulforhodamine B assay; conditions: read-out: Activity
Procedure, shortened: (§2)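 Five-dose NCI panel run at 0.01, 0.1, 1, 10 and 100 µM. Cells were in RPMI 1640 with 5% FBS and 2 mM L-glutamine, seeded at 5000–40,000 cells/well and pre-incubated 24 h. Drug was diluted from a DMSO stock into medium with 50 µg/ml gentamicin. Exposure was 48 h at 37 °C, 5% CO2. Cells were fixed with cold TCA and stained with 0.4% SRB, read at 515 nm. Percent growth came from time-zero, control and test absorbances.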

NCI-H460 = test: Cytotoxicity against human NCI-H460 cells assessed as cell growth at 0.1 uM after 48 hrs by sulforhodamine B assay; conditions: NCI-H460, 48 h, read-out: Activity
HCT-15 = test: Cytotoxicity against human HCT15 cells assessed as cell growth at 0.1 uM after 48 hrs by sulforhodamine B assay; conditions: HCT-15, 48 h, read-out: Activity; procedure, shortened: as §2
HT-29 = test: Cytotoxicity against human HT-29 cells assessed as cell growth at 0.1 uM after 48 hrs by sulforhodamine B assay; conditions: HT-29, 48 h, read-out: Activity; procedure, shortened: as §2
SF-295 = test: Cytotoxicity against human SF295 cells assessed as cell growth at 0.1 uM after 48 hrs by sulforhodamine B assay; conditions: SF-295, 48 h, read-out: Activity
U-251 = test: Cytotoxicity against human U251 cells assessed as cell growth at 0.1 uM after 48 hrs by sulforhodamine B assay; conditions: U-251, 48 h, read-out: Activity
OVCAR-3 [2] = test: Cytotoxicity against human OVCAR3 cells assessed as cell growth at 100 uM after 48 hrs by sulforhodamine B assay; conditions: OVCAR-3, 48 h, read-out: Activity
MDA-MB-468 = test: Cytotoxicity against human MDA-MB-468 cells assessed as cell growth at 100 uM after 48 hrs by sulforhodamine B assay; conditions: MDA-MB-468, 48 h, read-out: Activity
SNB-75 = test: Cytotoxicity against human SNB75 cells assessed as cell growth at 1 uM after 48 hrs by sulforhodamine B assay; conditions: SNB-75, 48 h, read-out: Activity
M14 = test: Cytotoxicity against human M14 cells assessed as cell growth at 1 uM after 48 hrs by sulforhodamine B assay; conditions: M14, 48 h, read-out: Activity
UACC-257 = test: Cytotoxicity against human UACC257 cells assessed as cell growth at 1 uM after 48 hrs by sulforhodamine B assay; conditions: UACC-257, 48 h, read-out: Activity
ACHN [3] = test: Cytotoxicity against human ACHN cells assessed as cell growth at 1 uM after 48 hrs by sulforhodamine B assay; conditions: read-out: Activity; procedure, shortened: as §1
HL-60(TB) = test: Cytotoxicity against human HL-60(TB) cells assessed as cell growth at 10 uM after 48 hrs by sulforhodamine B assay; conditions: HL-60, 48 h, read-out: Activity
Procedure, shortened: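 NCI five-dose screen on the HL-60(TB) leukaemia line, grown in RPMI 1640 with 5% FBS and 2 mM L-glutamine and plated for 24 h before dosing. DMSO stocks were diluted in medium. Cells were exposed 48 h at 37 °C, then settled cells were fixed in 16% TCA (final) and stained with SRB, absorbance 515 nm. Percent growth = (Ti−Tz)/(C−Tz)×100, or (Ti−Tz)/Tz×100 when Ti<Tz.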

T47D = test: Cytotoxicity against human T47D cells assessed as cell growth at 10 uM after 48 hrs by sulforhodamine B assay; conditions: read-out: Activity
HCC 2998 = test: Cytotoxicity against human HCC2998 cells assessed as cell growth at 10 '-5 M after 48 hrs by sulforhodamine B assay; conditions: HCC 2998, 48 h, read-out: Activity
Procedure, shortened: (§3)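 Primary one-dose screen across the NCI 60-line panel at 10 µM. Cells were grown in RPMI 1640 with 5% FBS and 2 mM L-glutamine and held 24 h before drug. Drug was diluted from a DMSO concentrate. Exposure was 48 h at 37 °C, 5% CO2. Cells were fixed with TCA and stained with SRB, with absorbance read at 515 nm. Percent growth was calculated against time-zero and untreated control.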

SF-539 = test: Cytotoxicity against human SF539 cells assessed as cell growth at 10 '-5 M after 48 hrs by sulforhodamine B assay; conditions: SF-539, 48 h, read-out: Activity
TK-10 = test: Cytotoxicity against human TK10 cells assessed as cell growth at 10 '-5 M after 48 hrs by sulforhodamine B assay; conditions: TK-10, 48 h, read-out: Activity
CCRF-CEM = test: Growth inhibition of human CCRF-CEM cells after 48 hrs by sulforhodamine B assay
Procedure, shortened: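 Cells were in RPMI 1640 with 5% FBS and pre-incubated 24 h. Read-out was TCA fixation, SRB staining and absorbance at 515 nm. GI50 was the concentration where [(Ti−Tz)/(C−Tz)]×100 = 50, taken from log concentration vs % growth curves. It is given as ">" the top concentration when not reached.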

DU-145 = test: Growth inhibition of human DU145 cells after 48 hrs by sulforhodamine B assay; conditions: DU-145, 48 h; for CC50: read-out: LC50 (the source's name)
Procedure, shortened: (§4)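 Adherent NCI-60 lines were grown in RPMI 1640 with 5% FBS and 2 mM L-glutamine, plated at 5000–40,000 cells/well and preincubated 24 h. They were then exposed to five concentrations (0.01–100 µM, from a DMSO stock) for 48 h at 37 °C, 5% CO2. Cells were fixed with cold TCA (10% final, 60 min, 4 °C) and stained with 0.4% SRB. Dye was solubilized in 10 mM Tris base and A515 read. GI50 was derived from time-zero, control and treated absorbances.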

[4] = Growth inhibition of human Hs 578T cells after 48 hrs by sulforhodamine B assay; conditions: for CC50: read-out: LC50 (the source's name); procedure, shortened: as §4
COLO 205 = test: Cytotoxicity against human COLO205 cells assessed as cell growth at 0.01 uM after 48 hrs by sulforhodamine B assay; conditions: COLO 205, 48 h, read-out: Activity; procedure, shortened: as §1
HOP-62 = test: Cytotoxicity against human HOP62 cells assessed as cell growth at 10 '-5 M after 48 hrs by sulforhodamine B assay; conditions: HOP-62, 48 h, read-out: Activity; procedure, shortened: as §3
OVCAR-3 [5] = test: Cytotoxicity against human OVCAR3 cells assessed as cell growth at 0.01 uM after 48 hrs by sulforhodamine B assay; conditions: OVCAR-3, 48 h, read-out: Activity

Row | SMILES | growth at 0.01 µM (ACHN [1]) | growth at 0.1 µM (EKVX) | growth at 0.1 µM (NCI-H460) | growth at 0.1 µM (HCT-15) | growth at 0.1 µM (HT-29) | growth at 0.1 µM (SF-295) | growth at 0.1 µM (U-251) | growth at 100 µM (OVCAR-3 [2]) | growth at 100 µM (MDA-MB-468) | growth at 1 µM (SNB-75) | growth at 1 µM (M14) | growth at 1 µM (UACC-257) | growth at 1 µM (ACHN [3]) | growth at 10 µM (HL-60(TB)) | growth at 10 µM (T47D) | growth at 10 µM (HCC 2998) | growth at 10 µM (SF-539) | growth at 10 µM (TK-10) | GI50 (CCRF-CEM) | LC50 (CCRF-CEM) | other results
1 | Cc1ccc2nc(Nc3c(C)cccc3C)sc2c1 | 97% | 89% | 103% | 98% | 92% | 88% | 105% | 66% | 27% | 52% | 58% | 83% | 84% | 30% | 60% | 54.1% | 45.3% | 61.3% | > 100 µM | > 100 µM | TGI (CCRF-CEM): > 100 µM; GI50 (DU-145): > 100 µM; TGI (DU-145): > 100 µM; CC50 (DU-145): > 100 µM; GI50 [4]: 3.84 µM; TGI [4]: > 100 µM; CC50 [4]: > 100 µM; growth at 0.01 µM (COLO 205): 107%; growth at 10 µM (HOP-62): 45.7%; growth at 0.01 µM (OVCAR-3 [5]): 101%
2 | Clc1cccc(Cl)c1Nc1nc2cccc(Cl)c2s1 | 99% | 82% | 96% | 99% | 96% | 82% | 98% | -76% | -59% | 46% | 73% | 68% | 60% | -47% | -90% | -26.1% | -47.5% | -35.7% | 1.32 µM | > 100 µM | TGI (CCRF-CEM): 4.43 µM; GI50 (DU-145): 1.41 µM; TGI (DU-145): 2.75 µM; CC50 (DU-145): 5.39 µM; GI50 [4]: 0.938 µM; TGI [4]: 3.49 µM; CC50 [4]: > 100 µM; growth at 0.01 µM (COLO 205): 105%; growth at 10 µM (HOP-62): -38.2%; growth at 0.01 µM (OVCAR-3 [5]): 98%
